Measurements reported in ChEMBL document CHEMBL1154192, “A series of 1, 2-coupled indane dimers with mast cell stabilisation and smooth muscle relaxation properties” (Eur J Med Chem, 2009).

What was measured:
[1] = system: Mast cell; test: Inhibition of compound 48/80-induced histamine release in Wistar rat peritoneal mast cell at 20 uM treated 10 mins before compound 48/80 challenge; assay type: functional
Summary of the method: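 Peritoneal cells were lavaged from female Wistar rats (250–350 g) into prewarmed (37 °C) HEPES-buffered salt solution, without purification. Cells were centrifuged, washed three times and held at 4 °C. Inhibition is given as percentage of stimulated release, mean ± SEM, n = 5–10.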

[2] = system: Ileum; test: Inhibition of calcium-induced contraction in guinea pig ileum at 10 uM; assay type: functional; details: Cavia porcellus
Summary of the method: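 Guinea-pig ileum was suspended in calcium-free Krebs solution containing 45 mM K+ and contracted by bringing bath calcium to 2.5 mM (sustained >40 min). At stable maximal contracture a single 1 × 10⁻⁵ M concentration was added. Inhibition is given as percentage of stimulated contraction, mean ± SEM, n = 6–12.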

[3] = system: Ileum; test: Inhibition of calcium-induced contraction in guinea pig ileum; assay type: functional, tissue-based; details: Cavia porcellus
Summary of the method: (§1)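 Isolated guinea-pig ileum in high-potassium (45 mM), calcium-free modified Krebs solution. Sustained contractures (>40 min) were elicited by raising bath CaCl2 to 2.5 mM. Once contraction reached a stable maximum, compound was added cumulatively (3 × 10⁻⁸ – […]). IC50 was calculated from the concentration-effect curve.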

[4] = system: Ileum; test: Inhibition of calcium-induced contraction in guinea pig ileum at 0.03 to 10 uM; assay type: functional, tissue-based; details: Cavia porcellus; summary of the method: as §1
[5] = system: Ileum; test: Inhibition of calcium-induced contraction in guinea pig ileum at 0.001 to 0.1 uM; assay type: functional, tissue-based; details: Cavia porcellus
Summary of the method: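 Isolated guinea-pig ileum in high-potassium (45 mM), calcium-free modified Krebs solution. CaCl2 was added to raise bath calcium to 2.5 mM, giving sustained (>40 min) contractures. At stable maximum, drug was added cumulatively at […] to 1 × 10^-7 M. Read-out was inhibition of contracture; IC50 was calculated from the concentration-effect curve.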

[6] = system: Ileum; test: Inhibition of calcium-induced contraction in guinea pig ileum at 0.01 uM; assay type: functional; details: Cavia porcellus
Summary of the method: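 Isolated guinea-pig ileum in high-potassium (45 mM), calcium-free modified Krebs solution. Sustained (>40 min) contractures were elicited by raising bath calcium to 2.5 mM with CaCl2. At stable maximum, a single concentration (1 × 10^-8 M) was added. Inhibition was expressed as a percentage of stimulated values, mean ± SEM, n = 6.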

O=C(O)CC1(C2=CCc3ccccc32)Cc2ccccc2C1=O (stereo unspecified)
inhibition at 20 µM [1]: 10.3%
inhibition at 10 µM [2]: 1.8%

CCCCCC1(C2=CCc3ccccc32)Cc2ccccc2C1=O (stereo unspecified)
inhibition at 20 µM [1]: -3.2%
inhibition at 10 µM [2]: 18%

CCCC1(C2=CCc3ccccc32)Cc2ccccc2C1=O (stereo unspecified)
inhibition at 20 µM [1]: 41.2%
inhibition at 10 µM [2]: 51.7%

CC/C=C/CC1(C2=CCc3ccccc32)Cc2ccccc2C1O (stereo unspecified)
inhibition at 20 µM [1]: 49.7%
inhibition at 10 µM [2]: 25.6%

O=C1c2ccccc2CC1(Cc1ccccc1)C1=CCc2ccccc21 (stereo unspecified)
inhibition at 20 µM [1]: 24.7%
inhibition at 10 µM [2]: 18.9%

CCCC1(C2=CCc3ccccc32)Cc2ccccc2C1O (stereo unspecified)
inhibition at 20 µM [1]: -26%
inhibition at 10 µM [2]: 34.3%

CC/C=C/CC1(C2=CCc3ccccc32)Cc2ccccc2C1=O (stereo unspecified)
inhibition at 20 µM [1]: 32.5%
inhibition at 10 µM [2]: 19.9%

C=CCC1(C2=CCc3ccccc32)Cc2ccccc2C1O (stereo unspecified)
inhibition at 20 µM [1]: -35.5%
inhibition at 10 µM [2]: 79.5%
IC50 [3]: 6200 nM
IC50 [4]: 6.2 µM

CCC1(C2=CCc3ccccc32)Cc2ccccc2C1=O (stereo unspecified)
inhibition at 20 µM [1]: 19.4%
inhibition at 10 µM [2]: 49.6%

CC1(C2=CCc3ccccc32)Cc2ccccc2C1=O (stereo unspecified)
inhibition at 20 µM [1]: 15.6%
inhibition at 10 µM [2]: 41.3%

COC(=O)CC1(C2=CCc3ccccc32)Cc2ccccc2C1=O (stereo unspecified)
inhibition at 20 µM [1]: 21.9%
inhibition at 10 µM [2]: 20.5%

COC(=O)c1ccc(CC2(C3=CCc4ccccc43)Cc3ccccc3C2=O)cc1 (stereo unspecified)
inhibition at 20 µM [1]: -27.8%
inhibition at 10 µM [2]: 31.5%

O=C(O)c1cc(=O)c2c(OCC(O)COc3cccc4oc(C(=O)O)cc(=O)c34)cccc2o1 [CROMOLYN SODIUM]
inhibition at 20 µM [1]: 9.1%

COC(=O)C1=C(C)NC(C)=C(C(=O)OC)C1c1ccccc1[N+](=O)[O-] [NIFEDIPINE]
IC50 [5]: 14.7 nM
IC50 [3]: 14.7 nM
inhibition at 0.01 µM [6]: 48.1%

Cc1cc2c(c(C)c1CCO)C(=O)C(C)(C)C2 [PTEROSIN Z]
IC50 [3]: 1300 nM
